Legend:
[1] = target: Cyclin-dependent kinase 2 (Homo sapiens) (UniProt P24941); assay: Inhibition of Cdk2 at 10 uM
[2] = target: Aurora kinase B (Homo sapiens) (UniProt Q96GD4); assay: Inhibition of Aurora B at 10 uM
[3] = target: Macrophage-stimulating protein receptor (Homo sapiens) (UniProt Q04912); assay: Inhibition of Ron at 10 uM
[4] = target: Vascular endothelial growth factor receptor 1 (Homo sapiens, UniProt P17948); assay: Inhibition of VEGFR1 by HTRF assay
[5] = target: Glycogen synthase kinase-3 beta (Homo sapiens) (UniProt P49841); assay: Inhibition of GSK3-beta at 10 uM
[6] = target: T1, Vascular endothelial growth factor receptor 2 (Homo sapiens, UniProt P35968); assay: Inhibition of VEGFR2 by HTRF assay in presence of 2 uM ATP
In short: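 HTRF kinase assay with KDR enzyme (3–4 ng) and biotinylated pGAT substrate. ATP added to start, 45 min at RT. Stopped with EDTA/KF buffer plus Eu-cryptate anti-phosphotyrosine antibody, 2 h RT, then HTRF read. IC50 from 10-point log concentration curves, mean of at least two duplicate runs.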

[7] = target: Receptor tyrosine-protein kinase erbB-2 (Homo sapiens) (UniProt P04626); assay: Inhibition of ErbB2 at 10 uM
[8] = target: Insulin receptor (Homo sapiens) (UniProt P06213); assay: Inhibition of IR at 10 uM
[9] = target: T1, Vascular endothelial growth factor receptor 2; assay: Binding affinity to VEGFR2 at IC50 in presence of ATP
In short: (§1)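 ATP competition assay with VEGFR-2. Five concentrations of ³²P ATP across 0-100 µM, each incubated with enzyme for 45 min at RT. Inhibitor was absent or present at two fixed levels.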

[10] = target: Serine/threonine-protein kinase PLK1 (Homo sapiens) (UniProt P53350); assay: Inhibition of Plk1 at 10 uM
[11] = target: Hepatocyte growth factor receptor (Homo sapiens) (UniProt P08581); assay: Inhibition of c-Met at 10 uM
[12] = target: Proto-oncogene tyrosine-protein kinase Src (Homo sapiens) (UniProt P12931); assay: Inhibition of Src at 10 uM
[13] = Inhibition of PKA at 10 uM
[14] = target: Bcr/Abl fusion protein (Homo sapiens) (UniProt P00519+P11274); assay: Inhibition of Bcr-Abl at 10 uM; format: protein assay
[15] = target: T2, Aurora kinase A (Homo sapiens) (UniProt O14965); assay: Inhibition of Aurora A at 10 uM
T2 sequence (whole entry): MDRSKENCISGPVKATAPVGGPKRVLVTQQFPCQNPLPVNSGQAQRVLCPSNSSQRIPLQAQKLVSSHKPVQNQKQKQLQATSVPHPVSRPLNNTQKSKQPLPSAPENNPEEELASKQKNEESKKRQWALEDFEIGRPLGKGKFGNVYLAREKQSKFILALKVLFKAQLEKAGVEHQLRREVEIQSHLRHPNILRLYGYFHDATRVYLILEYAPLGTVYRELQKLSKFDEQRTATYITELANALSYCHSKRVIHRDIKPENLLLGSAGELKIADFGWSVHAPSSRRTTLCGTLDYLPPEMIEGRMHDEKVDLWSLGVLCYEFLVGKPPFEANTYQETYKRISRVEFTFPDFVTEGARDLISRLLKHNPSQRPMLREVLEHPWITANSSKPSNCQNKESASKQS

[16] = target: Cyclin-dependent kinase 1 (Homo sapiens) (UniProt P06493); assay: Inhibition of Cdk1 at 10 uM
[17] = target: T1, Vascular endothelial growth factor receptor 2; assay: Inhibition of VEGF-induced phosphorylation of VEGFR2 by cell-based ELISA
[18] = target: Receptor-type tyrosine-protein kinase FLT3 (Homo sapiens) (UniProt P36888); assay: Inhibition of Flt3 at 10 uM
[19] = target: Insulin-like growth factor 1 receptor (Homo sapiens) (UniProt P08069); assay: Inhibition of IGF1R at 10 uM
[20] = Inhibition of Bcr-Abl T315 mutant at 10 uM
[21] = target: Epidermal growth factor receptor (Homo sapiens) (UniProt P00533); assay: Inhibition of EGFR at 10 uM
[22] = target: T1, Vascular endothelial growth factor receptor 2; assay: Binding affinity to VEGFR2 at IC90 in presence of ATP; in short: as §1
[23] = target: Fibroblast growth factor receptor 1 (Homo sapiens) (UniProt P11362); assay: Inhibition of FGFR1 at 10 uM

Sequence of Insulin-like growth factor 1 receptor (Homo sapiens) (P08069 31-736 limits assumed): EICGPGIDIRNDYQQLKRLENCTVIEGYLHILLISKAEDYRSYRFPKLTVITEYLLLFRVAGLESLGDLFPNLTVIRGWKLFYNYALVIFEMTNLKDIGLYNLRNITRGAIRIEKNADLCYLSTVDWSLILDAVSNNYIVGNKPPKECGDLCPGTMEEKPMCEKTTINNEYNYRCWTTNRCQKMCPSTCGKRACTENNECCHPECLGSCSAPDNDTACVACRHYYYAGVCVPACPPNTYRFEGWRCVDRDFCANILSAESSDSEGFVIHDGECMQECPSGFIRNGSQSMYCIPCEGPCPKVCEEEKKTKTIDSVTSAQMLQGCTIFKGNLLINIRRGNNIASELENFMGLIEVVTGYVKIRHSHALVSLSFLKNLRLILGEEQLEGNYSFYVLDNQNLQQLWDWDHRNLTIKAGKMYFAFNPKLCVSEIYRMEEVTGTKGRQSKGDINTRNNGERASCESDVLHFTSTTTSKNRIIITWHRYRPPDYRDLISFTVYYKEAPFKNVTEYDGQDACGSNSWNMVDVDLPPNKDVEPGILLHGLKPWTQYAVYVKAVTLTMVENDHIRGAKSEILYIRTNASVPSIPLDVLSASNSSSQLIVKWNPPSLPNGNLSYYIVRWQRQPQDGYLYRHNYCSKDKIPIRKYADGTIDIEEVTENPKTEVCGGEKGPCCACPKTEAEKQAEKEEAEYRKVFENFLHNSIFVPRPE
Sequence of Insulin-like growth factor 1 receptor (Homo sapiens) (P08069 741-1367 limits assumed): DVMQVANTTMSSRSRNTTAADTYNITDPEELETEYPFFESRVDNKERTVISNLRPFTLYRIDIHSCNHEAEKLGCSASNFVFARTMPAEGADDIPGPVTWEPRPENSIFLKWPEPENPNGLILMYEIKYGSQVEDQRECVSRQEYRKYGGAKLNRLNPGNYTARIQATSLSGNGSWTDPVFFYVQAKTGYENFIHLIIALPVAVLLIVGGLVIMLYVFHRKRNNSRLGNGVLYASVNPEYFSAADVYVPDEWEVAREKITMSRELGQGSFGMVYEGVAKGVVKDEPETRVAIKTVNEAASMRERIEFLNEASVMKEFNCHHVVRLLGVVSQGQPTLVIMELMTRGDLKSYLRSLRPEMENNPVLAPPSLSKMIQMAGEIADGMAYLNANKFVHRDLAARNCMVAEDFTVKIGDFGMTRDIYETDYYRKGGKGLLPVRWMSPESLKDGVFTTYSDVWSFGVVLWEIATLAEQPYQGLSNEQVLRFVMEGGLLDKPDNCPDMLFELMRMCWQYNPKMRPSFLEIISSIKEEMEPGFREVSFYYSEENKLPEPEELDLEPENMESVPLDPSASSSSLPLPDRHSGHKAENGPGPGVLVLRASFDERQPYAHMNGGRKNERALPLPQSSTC
Sequence of Bcr/Abl fusion protein (Homo sapiens) (P00519 whole entry, looked up, the tested form may be a part): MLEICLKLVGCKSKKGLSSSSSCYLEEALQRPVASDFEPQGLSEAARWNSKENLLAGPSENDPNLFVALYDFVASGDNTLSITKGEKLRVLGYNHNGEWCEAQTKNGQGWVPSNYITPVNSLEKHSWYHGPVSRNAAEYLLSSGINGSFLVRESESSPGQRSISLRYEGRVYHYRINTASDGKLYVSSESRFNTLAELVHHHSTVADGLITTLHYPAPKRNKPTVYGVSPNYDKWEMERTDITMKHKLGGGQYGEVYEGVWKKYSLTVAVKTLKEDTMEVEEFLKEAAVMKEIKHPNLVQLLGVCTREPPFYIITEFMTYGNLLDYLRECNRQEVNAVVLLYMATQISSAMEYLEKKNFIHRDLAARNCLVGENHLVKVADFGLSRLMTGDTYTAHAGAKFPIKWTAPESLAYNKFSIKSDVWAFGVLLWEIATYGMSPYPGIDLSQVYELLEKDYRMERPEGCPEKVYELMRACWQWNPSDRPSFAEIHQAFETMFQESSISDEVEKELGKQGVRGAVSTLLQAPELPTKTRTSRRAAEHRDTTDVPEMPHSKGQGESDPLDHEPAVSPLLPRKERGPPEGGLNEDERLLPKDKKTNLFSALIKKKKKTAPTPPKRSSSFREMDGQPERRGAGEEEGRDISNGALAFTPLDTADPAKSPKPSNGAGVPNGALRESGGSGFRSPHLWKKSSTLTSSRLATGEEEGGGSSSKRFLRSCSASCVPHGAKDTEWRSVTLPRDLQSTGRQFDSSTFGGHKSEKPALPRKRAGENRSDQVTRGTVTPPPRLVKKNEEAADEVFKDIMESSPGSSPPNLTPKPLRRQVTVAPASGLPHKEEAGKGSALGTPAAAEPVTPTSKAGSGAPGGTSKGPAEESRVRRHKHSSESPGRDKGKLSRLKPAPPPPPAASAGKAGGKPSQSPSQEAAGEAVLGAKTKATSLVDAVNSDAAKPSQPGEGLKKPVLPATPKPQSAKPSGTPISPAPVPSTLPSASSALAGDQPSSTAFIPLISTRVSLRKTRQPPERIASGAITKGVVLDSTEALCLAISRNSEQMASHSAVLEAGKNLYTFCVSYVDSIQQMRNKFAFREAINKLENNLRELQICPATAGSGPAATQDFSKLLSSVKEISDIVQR
Sequence of Bcr/Abl fusion protein (Homo sapiens) (P11274 whole entry, looked up, the tested form may be a part): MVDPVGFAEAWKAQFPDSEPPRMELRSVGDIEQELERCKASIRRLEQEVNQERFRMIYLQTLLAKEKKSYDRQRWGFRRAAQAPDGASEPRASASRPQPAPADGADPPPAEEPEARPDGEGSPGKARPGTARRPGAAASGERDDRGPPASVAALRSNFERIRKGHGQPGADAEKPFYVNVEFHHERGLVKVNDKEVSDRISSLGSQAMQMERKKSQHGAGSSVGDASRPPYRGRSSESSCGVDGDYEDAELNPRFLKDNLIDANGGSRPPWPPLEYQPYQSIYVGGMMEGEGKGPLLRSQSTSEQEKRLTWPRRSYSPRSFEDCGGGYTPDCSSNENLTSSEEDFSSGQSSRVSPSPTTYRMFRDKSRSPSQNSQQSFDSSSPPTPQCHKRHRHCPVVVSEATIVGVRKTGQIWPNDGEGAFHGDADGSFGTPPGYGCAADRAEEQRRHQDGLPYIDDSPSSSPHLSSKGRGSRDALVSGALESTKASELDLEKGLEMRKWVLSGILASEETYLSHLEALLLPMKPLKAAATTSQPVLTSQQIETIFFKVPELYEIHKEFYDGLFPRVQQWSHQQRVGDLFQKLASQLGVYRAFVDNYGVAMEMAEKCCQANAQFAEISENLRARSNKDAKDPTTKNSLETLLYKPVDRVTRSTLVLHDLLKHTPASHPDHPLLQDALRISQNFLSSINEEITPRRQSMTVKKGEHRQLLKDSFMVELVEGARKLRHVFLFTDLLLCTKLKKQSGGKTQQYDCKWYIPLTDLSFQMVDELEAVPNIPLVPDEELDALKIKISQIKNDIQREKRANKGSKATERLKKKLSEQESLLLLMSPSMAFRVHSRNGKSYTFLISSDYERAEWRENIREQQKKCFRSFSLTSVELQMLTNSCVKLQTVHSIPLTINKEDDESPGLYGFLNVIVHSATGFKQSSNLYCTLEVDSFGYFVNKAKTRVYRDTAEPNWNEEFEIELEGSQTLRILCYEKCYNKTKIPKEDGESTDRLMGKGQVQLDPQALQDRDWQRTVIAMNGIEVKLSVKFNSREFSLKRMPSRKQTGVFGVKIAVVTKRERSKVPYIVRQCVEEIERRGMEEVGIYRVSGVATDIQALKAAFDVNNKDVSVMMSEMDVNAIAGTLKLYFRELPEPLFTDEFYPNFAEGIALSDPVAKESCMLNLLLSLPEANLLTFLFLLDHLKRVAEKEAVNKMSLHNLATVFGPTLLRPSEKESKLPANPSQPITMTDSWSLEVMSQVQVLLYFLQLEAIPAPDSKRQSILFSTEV
Sequence of Macrophage-stimulating protein receptor (Homo sapiens) (Q04912 25-304 limits assumed): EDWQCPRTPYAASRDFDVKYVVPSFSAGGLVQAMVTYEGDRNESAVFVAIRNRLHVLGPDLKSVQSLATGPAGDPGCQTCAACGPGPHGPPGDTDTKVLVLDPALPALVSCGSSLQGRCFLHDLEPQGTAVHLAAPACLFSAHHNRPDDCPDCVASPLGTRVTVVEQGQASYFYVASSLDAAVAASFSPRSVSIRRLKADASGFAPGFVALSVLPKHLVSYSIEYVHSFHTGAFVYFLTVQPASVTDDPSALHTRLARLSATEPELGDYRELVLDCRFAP
Sequence of Macrophage-stimulating protein receptor (Homo sapiens) (Q04912 310-1400 limits assumed): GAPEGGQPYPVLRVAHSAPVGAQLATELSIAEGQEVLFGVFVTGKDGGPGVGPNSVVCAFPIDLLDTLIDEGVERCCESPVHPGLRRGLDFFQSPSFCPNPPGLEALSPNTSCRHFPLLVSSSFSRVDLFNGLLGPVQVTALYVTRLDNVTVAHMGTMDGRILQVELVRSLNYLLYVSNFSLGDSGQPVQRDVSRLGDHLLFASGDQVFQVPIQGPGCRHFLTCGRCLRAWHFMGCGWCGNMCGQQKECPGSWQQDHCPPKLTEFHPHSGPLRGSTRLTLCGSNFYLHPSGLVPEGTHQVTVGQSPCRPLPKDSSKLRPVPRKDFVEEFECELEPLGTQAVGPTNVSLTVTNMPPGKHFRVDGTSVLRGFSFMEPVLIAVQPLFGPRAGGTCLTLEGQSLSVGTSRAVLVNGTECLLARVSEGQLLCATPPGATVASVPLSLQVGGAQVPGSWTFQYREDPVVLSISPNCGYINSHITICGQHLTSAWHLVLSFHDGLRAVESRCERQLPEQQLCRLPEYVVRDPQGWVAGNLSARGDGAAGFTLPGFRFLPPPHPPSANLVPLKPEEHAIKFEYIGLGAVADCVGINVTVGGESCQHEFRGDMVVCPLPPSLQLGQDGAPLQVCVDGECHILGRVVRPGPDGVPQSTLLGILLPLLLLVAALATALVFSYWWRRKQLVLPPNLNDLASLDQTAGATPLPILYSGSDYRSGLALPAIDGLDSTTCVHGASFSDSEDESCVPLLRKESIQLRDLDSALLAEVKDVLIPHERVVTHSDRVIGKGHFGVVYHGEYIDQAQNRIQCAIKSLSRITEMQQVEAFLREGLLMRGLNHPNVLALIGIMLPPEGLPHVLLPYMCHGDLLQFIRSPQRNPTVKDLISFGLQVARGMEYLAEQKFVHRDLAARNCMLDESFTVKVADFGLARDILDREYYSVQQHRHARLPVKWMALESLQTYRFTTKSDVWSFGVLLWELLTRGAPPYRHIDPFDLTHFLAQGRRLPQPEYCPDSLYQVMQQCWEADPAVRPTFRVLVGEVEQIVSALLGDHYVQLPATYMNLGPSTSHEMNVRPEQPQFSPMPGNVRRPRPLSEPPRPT

Row | Structure (SMILES) | inhibition [1] [%] | inhibition [2] [%] | inhibition [3] [%] | IC50 [4] [nM] | inhibition [5] [%] | IC50 [6] [nM] | inhibition [7] [%] | inhibition [8] [%] | inhibition [10] [%] | inhibition [11] [%] | inhibition [12] [%] | inhibition [13] [%] | inhibition [14] [%] | inhibition [15] [%] | inhibition [16] [%] | IC50 [17] [nM] | inhibition [18] [%] | inhibition [19] [%] | inhibition [20] [%] | inhibition [21] [%] | further results
1 | Clc1cccc(-n2cc(-c3ccccc3NCc3ccccn3)nn2)c1 | < 30 | < 30 | < 30 | > 10000 | < 30 | > 10000 | < 30 | < 30 | < 30 | < 30 | < 30 | < 30 | < 30 | < 30 | < 30 | > 10000 | < 30 | < 30 | < 30 | < 30 | inhibition [23]: < 30%
2 | Clc1cccc(-n2cc(-c3ccccc3NCc3c[nH]cn3)nn2)c1 | < 30 | < 30 | < 30 | > 10000 | < 30 | > 10000 | < 30 | < 30 | < 30 | < 30 | < 30 | < 30 | < 30 | < 30 | < 30 | > 10000 | < 30 | < 30 | < 30 | < 30 | inhibition [23]: < 30%
3 | FC(F)(F)c1cccc(-n2cc(-c3ccccc3NCc3ccnc4ccccc34)nn2)c1 | < 30 | < 30 | < 30 | 210 | < 30 | 160 | < 30 | < 30 | < 30 | < 30 | < 30 | < 30 | < 30 | < 30 | < 30 | 310 | < 30 | < 30 | < 30 | < 30 | inhibition [23]: < 30%
4 | Clc1cccc(-n2cc(-c3ccccc3NCc3ccc4c(c3)OCO4)nn2)c1 | < 30 | < 30 | < 30 | > 10000 | < 30 | > 10000 | < 30 | < 30 | < 30 | < 30 | < 30 | < 30 | < 30 | < 30 | < 30 | > 10000 | < 30 | < 30 | < 30 | < 30 | inhibition [23]: < 30%
5 | c1ccc(-c2cn(-c3ccc4ccccc4n3)nn2)c(NCc2ccncc2)c1 | < 30 | < 30 | < 30 | 640 | < 30 | 770 | < 30 | < 30 | < 30 | < 30 | < 30 | < 30 | < 30 | < 30 | < 30 | 1190 | < 30 | < 30 | < 30 | < 30 | inhibition [23]: < 30%
6 | FC(F)(F)c1cccc(-n2cc(-c3ccccc3NCc3cccnc3)nn2)c1 | < 30 | < 30 | < 30 | > 10000 | < 30 | > 10000 | < 30 | < 30 | < 30 | < 30 | < 30 | < 30 | < 30 | < 30 | < 30 | > 10000 | < 30 | < 30 | < 30 | < 30 | inhibition [23]: < 30%

Second part, led by results:

Row | inhibition [1] [%] | inhibition [2] [%] | inhibition [3] [%] | IC50 [4] [nM] | inhibition [5] [%] | IC50 [6] [nM] | inhibition [7] [%] | inhibition [8] [%] | inhibition [10] [%] | inhibition [11] [%] | inhibition [12] [%] | inhibition [13] [%] | inhibition [14] [%] | inhibition [15] [%] | inhibition [16] [%] | IC50 [17] [nM] | inhibition [18] [%] | inhibition [19] [%] | inhibition [20] [%] | inhibition [21] [%] | Structure (SMILES) | further results
7 | < 30 | < 30 | < 30 | 130 | < 30 | 110 | < 30 | < 30 | < 30 | < 30 | < 30 | < 30 | < 30 | < 30 | < 30 | 150 | < 30 | < 30 | < 30 | < 30 | CC(C)c1cccc(-n2cc(-c3ccccc3NCc3ccncc3)nn2)c1 | Ki [9]: 160 nM; Ki [22]: 140 nM; inhibition [23]: < 30%
8 | < 30 | < 30 | < 30 | 860 | < 30 | 980 | < 30 | < 30 | < 30 | < 30 | < 30 | < 30 | < 30 | < 30 | < 30 | 2020 | < 30 | < 30 | < 30 | < 30 | Cc1cc(-n2cc(-c3ccccc3NCc3ccncc3)nn2)ccc1C(F)(F)F | inhibition [23]: < 30%
9 | < 30 | < 30 | < 30 | 72 | < 30 | 66 | < 30 | < 30 | < 30 | < 30 | < 30 | < 30 | < 30 | < 30 | < 30 | 85 | < 30 | < 30 | < 30 | < 30 | FC(F)(F)Oc1cccc(-n2cc(-c3ccccc3NCc3ccncc3)nn2)c1 | inhibition [23]: < 30%
10 | < 30 | < 30 | < 30 | 1130 | < 30 | 1220 | < 30 | < 30 | < 30 | < 30 | < 30 | < 30 | < 30 | < 30 | < 30 | 3110 | < 30 | < 30 | < 30 | < 30 | FC(F)(F)Oc1ccc(-n2cc(-c3ccccc3NCc3ccncc3)nn2)cc1 | inhibition [23]: < 30%
11 | < 30 | < 30 | < 30 | 130 | < 30 | 390 | < 30 | < 30 | < 30 | < 30 | < 30 | < 30 | < 30 | < 30 | < 30 | 270 | < 30 | < 30 | < 30 | < 30 | Clc1ccc(-n2cc(-c3ccccc3NCc3ccncc3)nn2)cc1 | inhibition [23]: < 30%
12 | < 30 | < 30 | < 30 | 530 | < 30 | 610 | < 30 | < 30 | < 30 | < 30 | < 30 | < 30 | < 30 | < 30 | < 30 | 1630 | < 30 | < 30 | < 30 | < 30 | CC(C)(C)c1ccc(-n2cc(-c3ccccc3NCc3ccncc3)nn2)cc1 | inhibition [23]: < 30%

Reference: ChEMBL document CHEMBL1153264, “(1,2,3-Triazol-4-yl)benzenamines: synthesis and activity against VEGF receptors 1 and 2” (Bioorg Med Chem Lett, 2009)
